Experimental data: ChEMBL document CHEMBL4396947, “Synthesis and characterization of novel isoform-selective IP6K1 inhibitors” (Bioorg Med Chem Lett, 2019)

Tests used:
[1] = molecular target: Dual specificity mitogen-activated protein kinase kinase 1 (Homo sapiens) (UniProt Q02750); experiment: Inhibition of full length recombinant human MEK1 assessed as residual activity at 10 uM using inactive MAPK2 as substrate incubated for 40 mins in presence of [gamma-33P]ATP at Km concentration by radiometric assay relative to control
[2] = organism: Homo sapiens; experiment: Selectivity ratio of Ki for IP6K3 (unknown origin) to Ki for IP6K1 (unknown origin)
How it was run: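 Purified IP6K1, IP6K2 and IP6K3 were each tested in an ADP-Glo Max luminescence assay optimized for IP6K, with 1 mM ATP consumed as the kinase reaction proceeds. IC50 values from each isoform were converted to Ki with the Cheng-Prusoff equation, and the Ki ratio versus IP6K1 was taken.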

[3] = molecular target: Tyrosine-protein kinase receptor TYRO3 (Homo sapiens) (UniProt Q06418); experiment: Inhibition of recombinant human RSE (451 to end residues) assessed as residual activity at 10 uM using KVEKIGEGTYGVV as substrate incubated for 40 mins in presence of [gamma-33P]ATP at Km concentration by scintillation counting method relative to control
Tyrosine-protein kinase receptor TYRO3 (Homo sapiens), sequence (Q06418 whole entry): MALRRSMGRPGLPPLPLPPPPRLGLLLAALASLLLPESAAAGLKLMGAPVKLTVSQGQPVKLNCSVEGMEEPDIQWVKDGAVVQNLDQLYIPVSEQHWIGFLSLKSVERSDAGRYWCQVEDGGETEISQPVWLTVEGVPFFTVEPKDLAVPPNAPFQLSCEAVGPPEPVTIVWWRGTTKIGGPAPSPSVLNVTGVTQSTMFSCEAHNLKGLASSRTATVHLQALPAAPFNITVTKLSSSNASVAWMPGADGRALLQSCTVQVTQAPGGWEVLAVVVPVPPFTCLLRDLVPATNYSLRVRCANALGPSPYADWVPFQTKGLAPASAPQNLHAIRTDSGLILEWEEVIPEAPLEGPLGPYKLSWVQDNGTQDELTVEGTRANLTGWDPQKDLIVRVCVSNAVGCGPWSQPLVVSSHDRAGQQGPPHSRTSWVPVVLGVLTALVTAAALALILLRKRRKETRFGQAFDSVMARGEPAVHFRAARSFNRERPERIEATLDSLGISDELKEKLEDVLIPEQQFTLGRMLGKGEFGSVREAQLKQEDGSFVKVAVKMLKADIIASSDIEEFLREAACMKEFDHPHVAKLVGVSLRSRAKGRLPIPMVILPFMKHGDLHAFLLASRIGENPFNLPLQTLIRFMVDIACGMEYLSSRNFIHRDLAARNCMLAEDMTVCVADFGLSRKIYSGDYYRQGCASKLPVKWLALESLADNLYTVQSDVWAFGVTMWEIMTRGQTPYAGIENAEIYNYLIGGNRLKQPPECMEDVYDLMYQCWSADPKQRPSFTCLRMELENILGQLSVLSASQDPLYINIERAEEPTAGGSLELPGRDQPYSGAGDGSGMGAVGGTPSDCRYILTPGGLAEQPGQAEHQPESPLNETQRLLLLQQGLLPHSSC

[4] = molecular target: Inhibitor of nuclear factor kappa-B kinase subunit alpha (Homo sapiens) (UniProt O15111); experiment: Inhibition of human full length recombinant IKKalpha assessed as residual activity at 10 uM using peptide as substrate incubated for 40 mins in presence of [gamma-33P]ATP at Km concentration by radiometric assay relative to control
Inhibitor of nuclear factor kappa-B kinase subunit alpha (Homo sapiens), sequence (O15111 whole entry): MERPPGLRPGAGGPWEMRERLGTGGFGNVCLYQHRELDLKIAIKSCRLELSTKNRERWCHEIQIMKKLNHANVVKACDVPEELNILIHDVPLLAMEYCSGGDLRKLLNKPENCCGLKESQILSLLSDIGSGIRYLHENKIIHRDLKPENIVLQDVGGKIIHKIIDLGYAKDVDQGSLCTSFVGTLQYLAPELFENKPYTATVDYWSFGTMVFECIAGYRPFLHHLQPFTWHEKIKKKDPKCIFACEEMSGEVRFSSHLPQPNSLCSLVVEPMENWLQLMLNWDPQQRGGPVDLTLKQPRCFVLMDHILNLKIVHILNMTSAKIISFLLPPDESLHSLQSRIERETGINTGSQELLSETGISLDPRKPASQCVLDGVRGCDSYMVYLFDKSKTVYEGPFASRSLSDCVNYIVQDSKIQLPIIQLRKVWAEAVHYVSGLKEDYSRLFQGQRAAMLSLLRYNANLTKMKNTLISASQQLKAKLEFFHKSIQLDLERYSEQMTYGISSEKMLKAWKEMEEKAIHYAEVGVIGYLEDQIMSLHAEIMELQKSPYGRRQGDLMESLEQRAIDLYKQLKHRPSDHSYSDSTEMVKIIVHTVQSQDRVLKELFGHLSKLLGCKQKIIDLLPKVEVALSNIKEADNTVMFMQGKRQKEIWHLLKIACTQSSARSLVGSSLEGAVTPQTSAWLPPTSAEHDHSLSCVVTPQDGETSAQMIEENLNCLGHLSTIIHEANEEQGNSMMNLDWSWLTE

[5] = molecular target: Serine/threonine-protein kinase 17A (Homo sapiens) (UniProt Q9UEE5); experiment: Inhibition of human full length recombinant DRAK1 assessed as residual activity at 10 uM using KKLNRTLSFAEPG as substrate incubated for 40 mins in presence of [gamma-33P]ATP at Km concentration by radiometric assay relative to control
[6] = molecular target: Serine/threonine-protein kinase Nek2 (Homo sapiens) (UniProt P51955); experiment: Inhibition of full length recombinant human NEK2 assessed as residual activity at 10 uM using myelin basic protein as substrate incubated for 40 mins in presence of [gamma-33P]ATP at Km concentration by radiometric assay relative to control
[7] = molecular target: PI3K p110 beta/p85 alpha (Homo sapiens) (UniProt P27986+P42338); experiment: Inhibition of recombinant full length human PI3K p110beta/p85alpha assessed as residual activity at 10 uM incubated for 40 mins in presence of [gamma-33P]ATP at Km concentration by radiometric assay relative to control; type: protein-complex assay
[8] = molecular target: Casein kinase II subunit alpha' (Homo sapiens) (UniProt P19784); experiment: Inhibition of recombinant full length human CK2alpha2 assessed as residual activity at 10 uM using RRRDDDSDDD as substrate incubated for 40 mins in presence of [gamma-33P]ATP at Km concentration by radiometric assay relative to control
Casein kinase II subunit alpha' (Homo sapiens), sequence (P19784 whole entry, looked up): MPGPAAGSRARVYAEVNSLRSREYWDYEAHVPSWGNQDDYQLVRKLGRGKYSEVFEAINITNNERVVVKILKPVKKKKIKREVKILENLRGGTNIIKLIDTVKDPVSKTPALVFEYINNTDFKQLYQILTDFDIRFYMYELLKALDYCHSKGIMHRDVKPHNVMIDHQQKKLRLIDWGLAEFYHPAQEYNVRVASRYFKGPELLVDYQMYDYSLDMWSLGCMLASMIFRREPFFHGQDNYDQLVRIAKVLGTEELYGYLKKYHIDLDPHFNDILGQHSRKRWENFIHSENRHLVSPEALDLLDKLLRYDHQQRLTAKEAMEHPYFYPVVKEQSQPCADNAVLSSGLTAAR

[9] = test system: RAF proto-oncogene serine/threonine-protein kinase (Homo sapiens), P04049 [Y340D,Y341D]; experiment: Inhibition of recombinant human c-RAF Y340D/Y341D double mutant (360 to end residues) assessed as residual activity at 10 uM using inactive MEK1 as substrate incubated for 40 mins in presence of [gamma-33P]ATP at Km concentration by radiometric assay relative to control
[10] = molecular target: Inositol hexakisphosphate kinase 2 (Homo sapiens, UniProt Q9UHH9); experiment: Inhibition of IP6K2 (unknown origin) in presence of ATP at Km concentration by Cheng-Prusoff equation analysis
Inositol hexakisphosphate kinase 2, sequence (Q9UHH9 whole entry, canonical isoform): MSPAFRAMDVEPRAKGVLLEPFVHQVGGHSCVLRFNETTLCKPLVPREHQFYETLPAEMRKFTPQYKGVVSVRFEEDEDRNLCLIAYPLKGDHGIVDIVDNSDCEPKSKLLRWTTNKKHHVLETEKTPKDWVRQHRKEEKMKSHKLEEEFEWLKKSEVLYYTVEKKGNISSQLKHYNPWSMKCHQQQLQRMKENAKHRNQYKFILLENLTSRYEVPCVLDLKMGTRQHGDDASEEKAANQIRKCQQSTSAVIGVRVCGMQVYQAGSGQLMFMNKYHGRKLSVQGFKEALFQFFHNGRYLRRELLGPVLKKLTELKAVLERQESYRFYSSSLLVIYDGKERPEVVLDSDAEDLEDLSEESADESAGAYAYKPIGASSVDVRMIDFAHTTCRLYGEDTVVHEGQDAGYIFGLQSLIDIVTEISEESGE
How it was run: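 Purified IP6K isoforms run in the ADP-Glo Max kinase assay with 1 mM ATP. Measured IC50 values converted to Ki with the Cheng-Prusoff equation.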

[11] = molecular target: Ephrin type-B receptor 4 (Homo sapiens) (UniProt P54760); experiment: Inhibition of recombinant human EPHB4 (561 to end residues) assessed as residual activity at 10 uM using poly (Glu,Tyr) 4:1 as substrate incubated for 40 mins in presence of [gamma-33P]ATP at Km concentration by radiometric assay relative to control
Ephrin type-B receptor 4 (Homo sapiens), sequence (P54760 whole entry, the tested form may be a part): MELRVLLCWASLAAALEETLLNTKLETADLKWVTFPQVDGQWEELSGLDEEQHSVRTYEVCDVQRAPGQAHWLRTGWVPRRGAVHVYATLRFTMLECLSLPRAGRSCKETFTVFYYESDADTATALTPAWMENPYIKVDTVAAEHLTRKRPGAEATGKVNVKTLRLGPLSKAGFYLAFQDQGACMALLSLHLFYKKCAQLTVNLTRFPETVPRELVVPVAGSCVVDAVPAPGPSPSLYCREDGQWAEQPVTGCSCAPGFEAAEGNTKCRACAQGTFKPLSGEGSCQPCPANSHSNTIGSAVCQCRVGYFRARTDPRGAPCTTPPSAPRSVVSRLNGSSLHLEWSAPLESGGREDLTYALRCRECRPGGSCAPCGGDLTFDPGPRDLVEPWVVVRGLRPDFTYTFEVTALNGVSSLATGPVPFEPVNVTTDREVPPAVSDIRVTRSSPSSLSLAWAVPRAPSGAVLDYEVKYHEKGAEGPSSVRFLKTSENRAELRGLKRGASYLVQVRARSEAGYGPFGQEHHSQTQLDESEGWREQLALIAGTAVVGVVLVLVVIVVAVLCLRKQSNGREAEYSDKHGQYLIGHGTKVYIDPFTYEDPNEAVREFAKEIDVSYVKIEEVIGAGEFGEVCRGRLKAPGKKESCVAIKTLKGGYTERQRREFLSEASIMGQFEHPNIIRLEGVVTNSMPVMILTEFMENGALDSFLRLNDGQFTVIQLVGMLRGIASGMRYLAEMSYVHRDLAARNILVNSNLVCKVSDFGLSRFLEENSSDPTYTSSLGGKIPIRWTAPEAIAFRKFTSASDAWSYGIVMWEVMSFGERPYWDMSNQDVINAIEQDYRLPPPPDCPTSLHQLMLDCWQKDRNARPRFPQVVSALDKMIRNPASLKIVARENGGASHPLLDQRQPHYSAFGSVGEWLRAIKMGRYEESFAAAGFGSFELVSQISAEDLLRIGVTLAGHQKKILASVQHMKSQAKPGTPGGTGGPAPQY

[12] = molecular target: Serine/threonine-protein kinase PLK3 (Homo sapiens) (UniProt Q9H4B4); experiment: Inhibition of recombinant human Plk3 (19 to 301 residues) assessed as residual activity at 10 uM using casein as substrate incubated for 40 mins in presence of [gamma-33P]ATP at Km concentration by radiometric assay relative to control
Serine/threonine-protein kinase PLK3 (Homo sapiens), sequence (Q9H4B4 whole entry, looked up, the tested form may be a part): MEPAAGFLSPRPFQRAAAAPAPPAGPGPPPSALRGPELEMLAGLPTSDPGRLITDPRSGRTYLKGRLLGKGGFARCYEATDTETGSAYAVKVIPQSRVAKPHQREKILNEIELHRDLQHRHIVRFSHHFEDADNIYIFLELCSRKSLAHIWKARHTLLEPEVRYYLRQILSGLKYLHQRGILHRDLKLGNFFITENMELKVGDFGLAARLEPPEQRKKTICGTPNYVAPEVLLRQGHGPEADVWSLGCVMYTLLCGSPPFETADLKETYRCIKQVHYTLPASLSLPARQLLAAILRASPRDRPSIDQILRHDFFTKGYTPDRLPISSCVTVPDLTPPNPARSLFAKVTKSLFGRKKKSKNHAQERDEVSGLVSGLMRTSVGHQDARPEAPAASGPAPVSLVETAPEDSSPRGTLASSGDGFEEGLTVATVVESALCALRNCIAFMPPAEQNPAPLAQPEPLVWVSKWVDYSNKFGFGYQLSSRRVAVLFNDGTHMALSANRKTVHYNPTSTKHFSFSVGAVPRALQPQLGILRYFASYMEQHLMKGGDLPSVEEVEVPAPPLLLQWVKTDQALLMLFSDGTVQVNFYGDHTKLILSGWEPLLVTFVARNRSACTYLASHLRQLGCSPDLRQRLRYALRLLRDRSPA

[13] = molecular target: cGMP-dependent protein kinase 1 (Homo sapiens) (UniProt Q13976); experiment: Inhibition of recombinant full length human PKG1alpha assessed as residual activity at 10 uM using RRRLSFAEPG as substrate incubated for 40 mins in presence of [gamma-33P]ATP at Km concentration by radiometric assay relative to control
[14] = test system: Ribosomal protein S6 kinase beta-1 (Homo sapiens), P23443 [T412E]; experiment: Inhibition of recombinant human p70S6K T412E mutant (1 to 421 residues) assessed as residual activity at 10 uM incubated for 40 mins in presence of [gamma-33P]ATP at Km concentration by radiometric assay relative to control
Ribosomal protein S6 kinase beta-1 (Homo sapiens), P23443 [T412E], sequence (P23443 whole entry T412E, looked up, the tested form may be a part): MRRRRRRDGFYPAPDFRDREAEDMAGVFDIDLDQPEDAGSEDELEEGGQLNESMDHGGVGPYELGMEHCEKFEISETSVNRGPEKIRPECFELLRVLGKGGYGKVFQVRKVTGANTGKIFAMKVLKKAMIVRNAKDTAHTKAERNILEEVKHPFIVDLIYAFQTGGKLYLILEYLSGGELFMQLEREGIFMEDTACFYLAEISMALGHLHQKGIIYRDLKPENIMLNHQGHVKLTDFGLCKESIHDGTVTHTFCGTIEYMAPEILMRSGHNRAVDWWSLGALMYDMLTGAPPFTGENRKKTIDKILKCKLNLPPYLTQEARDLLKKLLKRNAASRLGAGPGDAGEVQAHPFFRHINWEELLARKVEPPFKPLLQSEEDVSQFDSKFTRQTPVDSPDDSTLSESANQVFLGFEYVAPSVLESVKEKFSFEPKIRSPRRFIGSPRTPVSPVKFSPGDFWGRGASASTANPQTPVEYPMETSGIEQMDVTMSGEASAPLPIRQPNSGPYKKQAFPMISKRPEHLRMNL

[15] = molecular target: cAMP-dependent protein kinase catalytic subunit alpha (Homo sapiens) (UniProt P17612); experiment: Inhibition of recombinant full length human PRKACA assessed as residual activity at 10 uM using LRRASLG as substrate incubated for 40 mins in presence of [gamma-33P]ATP at Km concentration by radiometric assay relative to control
[16] = molecular target: Rho-associated protein kinase 1 (Homo sapiens) (UniProt Q13464); experiment: Inhibition of recombinant human ROCK1 (17 to 535 residues) assessed as residual activity at 10 uM using KEAKEKRQEQIAKR as substrate incubated for 40 mins in presence of [gamma-33P]ATP at Km concentration by radiometric assay relative to control
[17] = molecular target: Tyrosine-protein kinase Lyn (Homo sapiens) (UniProt P07948); experiment: Inhibition of full length recombinant human LYN assessed as residual activity at 10 uM using poly (Glu,Tyr) 4:1 as substrate incubated for 40 mins in presence of [gamma-33P]ATP at Km concentration by radiometric assay relative to control
[18] = molecular target: Serine/threonine-protein kinase 4 (Homo sapiens) (UniProt Q13043); experiment: Inhibition of full length recombinant human MST1 assessed as residual activity at 10 uM using KKSRGDYMTMQIG as substrate incubated for 40 mins in presence of [gamma-33P]ATP at Km concentration by radiometric assay relative to control
[19] = molecular target: SRSF protein kinase 1 (Homo sapiens) (UniProt Q96SB4); experiment: Inhibition of recombinant human SRPK1 (2 to end residues) assessed as residual activity at 10 uM using RSRSRSRSRSRSRSR as substrate incubated for 40 mins in presence of [gamma-33P]ATP at Km concentration by radiometric assay relative to control
[20] = molecular target: Casein kinase I isoform gamma-1 (Homo sapiens) (UniProt Q9HCP0); experiment: Inhibition of recombinant human CK1gamma1 (25 to 355 residues) assessed as residual activity at 10 uM using KRRRALS(p)VAS as substrate incubated for 40 mins in presence of [gamma-33P]ATP at Km concentration by radiometric assay relative to control
Casein kinase I isoform gamma-1 (Homo sapiens), sequence (Q9HCP0 whole entry, looked up, the tested form may be a part, canonical isoform): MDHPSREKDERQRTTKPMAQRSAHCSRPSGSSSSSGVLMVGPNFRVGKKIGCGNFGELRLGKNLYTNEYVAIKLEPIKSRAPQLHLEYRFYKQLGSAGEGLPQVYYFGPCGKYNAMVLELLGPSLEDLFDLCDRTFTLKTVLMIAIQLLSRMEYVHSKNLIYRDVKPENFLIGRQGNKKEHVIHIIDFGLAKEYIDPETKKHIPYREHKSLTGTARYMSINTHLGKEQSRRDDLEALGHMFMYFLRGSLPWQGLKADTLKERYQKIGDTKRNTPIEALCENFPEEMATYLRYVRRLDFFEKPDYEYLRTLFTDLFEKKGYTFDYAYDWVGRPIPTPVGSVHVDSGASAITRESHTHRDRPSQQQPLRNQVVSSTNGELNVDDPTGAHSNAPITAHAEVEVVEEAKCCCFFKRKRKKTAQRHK

Compound: COc1ccc2c(CCNc3nc(NCc4ccc(=O)[nH]c4)c4nc[nH]c4n3)c[nH]c2c1
- Activity [1]: 11%
- Ratio Ki [2]: 48.1
- Activity [3]: 91%
- Activity [4]: 109%
- Activity [5]: 69%
- Activity [6]: 87%
- Activity [7]: 93%
- Activity [8]: 100%
- Activity [9]: -3%
- Ki [10]: 4.88 µM
- Activity [11]: 69%
- Activity [12]: 109%
- Activity [13]: 97%
- Activity [14]: 94%
- Activity [15]: 77%
- Activity [16]: 91%
- Activity [17]: 86%
- Activity [18]: 82%
- Activity [19]: 91%
- Activity [20]: 6%
